Measurements: ChEMBL document CHEMBL5230171, “Expanding the structure-activity relationships of alkynyl diphenylurea scaffold as promising antibacterial agents” (RSC Med Chem, 2023)
In brackets after ≈: the same amount, converted by molar mass. Activity calls are given as the source filed them. The calls are words filed in the database; no cut-off is given here.

Experiments:
[1] = tested on: Staphylococcus aureus; test: Antibacterial activity against vancomycin resistant Staphylococcus aureus 12 assessed as inhibition of bacterial growth at 0.5 ug/ml incubated for 18 to 20 hrs by CLSI protocol based broth microdilution method; assay type: functional, organism-based; conditions: dose 0.5 µg/ml, time 18-20 hrs
[2] = tested on: Staphylococcus aureus; test: Antibacterial activity against methicillin sensitive Staphylococcus aureus 6538 assessed as inhibition of bacterial growth incubated for 18 to 20 hrs by CLSI protocol based broth microdilution method; assay type: functional; conditions: time 18-20 hrs
Summary of the method: (§1)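 Broth microdilution against staphylococcal clinical isolates. Each strain was prepared as a 0.5 McFarland suspension and diluted in cation-adjusted Mueller Hinton broth to ~5 × 10^5 CFU mL−1. Serial dilutions of test agents in DMSO stock were incubated with the bacteria, and the MIC was recorded.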

[3] = tested on: Staphylococcus aureus; test: Antibacterial activity against methicillin sensitive Staphylococcus aureus 6538 assessed as inhibition of bacterial growth at 0.5 ug/ml incubated for 18 to 20 hrs by CLSI protocol based broth microdilution method; assay type: functional, organism-based; conditions: dose 0.5 µg/ml, time 18-20 hrs
Summary of the method: (§2)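 Staphylococcal and E. coli strains were diluted from a 0.5 McFarland suspension in cation-adjusted Mueller Hinton broth to ~5 × 10^5 CFU mL−1. They were incubated with serial dilutions of test agent in broth microdilution, and the MIC was recorded.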

[4] = tested on: Staphylococcus aureus; test: Antibacterial activity against methicillin sensitive Staphylococcus aureus 107 assessed as inhibition of bacterial growth at 0.5 ug/ml incubated for 18 to 20 hrs by CLSI protocol based broth microdilution method; assay type: functional, organism-based; conditions: dose 0.5 µg/ml, time 18-20 hrs; summary of the method: as §2
[5] = tested on: Staphylococcus aureus; test: Antibacterial activity against methicillin resistant Staphylococcus aureus 386 assessed as inhibition of bacterial growth incubated for 18 to 20 hrs by CLSI protocol based broth microdilution method; assay type: functional; conditions: time 18-20 hrs; summary of the method: as §1
[6] = tested on: Staphylococcus aureus; test: Antibacterial activity against methicillin resistant Staphylococcus aureus 386 assessed as inhibition of bacterial growth at 0.5 ug/ml incubated for 18 to 20 hrs by CLSI protocol based broth microdilution method; assay type: functional, organism-based; conditions: dose 0.5 µg/ml, time 18-20 hrs
[7] = tested on: Staphylococcus aureus; test: Antibacterial activity against methicillin resistant Staphylococcus aureus 385 assessed as inhibition of bacterial growth incubated for 18 to 20 hrs by CLSI protocol based broth microdilution method; assay type: functional; conditions: time 18-20 hrs; summary of the method: as §1
[8] = tested on: Listeria monocytogenes; test: Antibacterial activity against Listeria monocytogenes 19111 assessed as inhibition of bacterial growth incubated for 18 to 20 hrs by CLSI protocol based broth microdilution method; assay type: functional; conditions: time 18-20 hrs
Summary of the method: (§3)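 Enterococci and L. monocytogenes were diluted from a 0.5 McFarland suspension in TSB. They were incubated with serial dilutions of test agent in broth microdilution, and the MIC was recorded.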

[9] = tested on: Staphylococcus aureus; test: Antibacterial activity against methicillin resistant Staphylococcus aureus 123 assessed as inhibition of bacterial growth at 0.5 ug/ml incubated for 18 to 20 hrs by CLSI protocol based broth microdilution method; assay type: functional, organism-based; conditions: dose 0.5 µg/ml, time 18-20 hrs
[10] = tested on: Staphylococcus aureus; test: Antibacterial activity against methicillin resistant Staphylococcus aureus 119 assessed as inhibition of bacterial growth at 0.5 ug/ml incubated for 18 to 20 hrs by CLSI protocol based broth microdilution method; assay type: functional, organism-based; conditions: dose 0.5 µg/ml, time 18-20 hrs
[11] = tested on: Staphylococcus aureus; test: Antibacterial activity against vancomycin resistant Staphylococcus aureus 9 assessed as inhibition of bacterial growth at 0.5 ug/ml incubated for 18 to 20 hrs by CLSI protocol based broth microdilution method; assay type: functional, organism-based; conditions: dose 0.5 µg/ml, time 18-20 hrs
[12] = tested on: Staphylococcus aureus; test: Antibacterial activity against methicillin resistant Staphylococcus aureus 384 assessed as inhibition of bacterial growth incubated for 18 to 20 hrs by CLSI protocol based broth microdilution method; assay type: functional; conditions: time 18-20 hrs; summary of the method: as §1
[13] = tested on: Staphylococcus aureus; test: Antibacterial activity against methicillin resistant Staphylococcus aureus 123 assessed as inhibition of bacterial growth incubated for 18 to 20 hrs by CLSI protocol based broth microdilution method; assay type: functional; conditions: time 18-20 hrs; summary of the method: as §1
[14] = tested on: Streptococcus pneumoniae; test: Antibacterial activity against Streptococcus pneumoniae 51916 assessed as inhibition of bacterial growth incubated for 18 to 20 hrs by CLSI protocol based broth microdilution method; assay type: functional; conditions: time 18-20 hrs
Summary of the method: (§4)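 Streptococci were diluted from a 0.5 McFarland suspension in cation-adjusted Mueller Hinton broth with 5% lysed horse blood. They were incubated with serial dilutions of test agent in broth microdilution, and the MIC was recorded.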

[15] = tested on: Staphylococcus aureus; test: Antibacterial activity against vancomycin resistant Staphylococcus aureus 10 assessed as inhibition of bacterial growth incubated for 18 to 20 hrs by CLSI protocol based broth microdilution method; assay type: functional; conditions: time 18-20 hrs; summary of the method: as §1
[16] = tested on: Staphylococcus aureus; test: Antibacterial activity against methicillin resistant Staphylococcus aureus 119 assessed as inhibition of bacterial growth incubated for 18 to 20 hrs by CLSI protocol based broth microdilution method; assay type: functional; conditions: time 18-20 hrs; summary of the method: as §1
[17] = tested on: Staphylococcus epidermidis; test: Antibacterial activity against Staphylococcus epidermidis 101 assessed as inhibition of bacterial growth incubated for 18 to 20 hrs by CLSI protocol based broth microdilution method; assay type: functional; conditions: time 18-20 hrs; summary of the method: as §2
[18] = tested on: Streptococcus pneumoniae; test: Antibacterial activity against Streptococcus pneumoniae 700677 assessed as inhibition of bacterial growth incubated for 18 to 20 hrs by CLSI protocol based broth microdilution method; assay type: functional; conditions: time 18-20 hrs; summary of the method: as §4
[19] = tested on: Staphylococcus aureus; test: Antibacterial activity against methicillin resistant Staphylococcus aureus NRS384 USA300 assessed as inhibition of bacterial growth incubated for 18 to 20 hrs by CLSI protocol based broth microdilution method; assay type: functional; conditions: time 18-20 hrs, read-out: MIC; summary of the method: as §1
[20] = tested on: Streptococcus pyogenes; test: Antibacterial activity against Streptococcus pyogenes MGAS 1882 assessed as inhibition of bacterial growth incubated for 18 to 20 hrs by CLSI protocol based broth microdilution method; assay type: functional; conditions: time 18-20 hrs; summary of the method: as §4
[21] = tested on: Staphylococcus aureus; test: Antibacterial activity against methicillin resistant Staphylococcus aureus 384 assessed as inhibition of bacterial growth at 0.5 ug/ml incubated for 18 to 20 hrs by CLSI protocol based broth microdilution method; assay type: functional, organism-based; conditions: dose 0.5 µg/ml, time 18-20 hrs
[22] = tested on: Staphylococcus aureus; test: Antibacterial activity against vancomycin resistant Staphylococcus aureus 9 assessed as inhibition of bacterial growth incubated for 18 to 20 hrs by CLSI protocol based broth microdilution method; assay type: functional; conditions: time 18-20 hrs; summary of the method: as §1
[23] = tested on: Enterococcus faecium; test: Antibacterial activity against Enterococcus faecium 700221 assessed as inhibition of bacterial growth incubated for 18 to 20 hrs by CLSI protocol based broth microdilution method; assay type: functional; conditions: time 18-20 hrs; summary of the method: as §3
[24] = tested on: Vero; test: Cytotoxicity against African green monkey Vero cells assessed as reduction in cell viability at 64 ug/ml incubated for 24 hrs by MTS assay; assay type: toxicity, cell-based; conditions: chlorocebus sabaeus, dose 64 µg/ml
Summary of the method: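 Vero or HaCaT cells were exposed to 32, 64 and 128 μg mL−1 compound in triplicate for 24 h at 37 °C, 5% CO2, with a DMSO control. MTS was then added for 4 h and OD490 read. Analysis used two-way ANOVA with Dunnett's post hoc test (p < 0.05).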

[25] = tested on: Enterococcus faecalis; test: Antibacterial activity against Enterococcus faecalis 51299 assessed as inhibition of bacterial growth incubated for 18 to 20 hrs by CLSI protocol based broth microdilution method; assay type: functional; conditions: time 18-20 hrs; summary of the method: as §3
[26] = tested on: Staphylococcus aureus; test: Antibacterial activity against vancomycin resistant Staphylococcus aureus 10 assessed as inhibition of bacterial growth at 0.5 ug/ml incubated for 18 to 20 hrs by CLSI protocol based broth microdilution method; assay type: functional, organism-based; conditions: dose 0.5 µg/ml, time 18-20 hrs
[27] = tested on: Staphylococcus aureus; test: Antibacterial activity against methicillin resistant Staphylococcus aureus 385 assessed as inhibition of bacterial growth at 0.5 ug/ml incubated for 18 to 20 hrs by CLSI protocol based broth microdilution method; assay type: functional, organism-based; conditions: dose 0.5 µg/ml, time 18-20 hrs
[28] = tested on: Staphylococcus aureus; test: Antibacterial activity against methicillin sensitive Staphylococcus aureus 107 assessed as inhibition of bacterial growth incubated for 18 to 20 hrs by CLSI protocol based broth microdilution method; assay type: functional; conditions: time 18-20 hrs; summary of the method: as §1
[29] = tested on: Streptococcus mutans; test: Antibacterial activity against Streptococcus mutans 25175 assessed as inhibition of bacterial growth incubated for 18 to 20 hrs by CLSI protocol based broth microdilution method; assay type: functional; conditions: time 18-20 hrs; summary of the method: as §4
[30] = tested on: Staphylococcus aureus; test: Antibacterial activity against vancomycin resistant Staphylococcus aureus 12 assessed as inhibition of bacterial growth incubated for 18 to 20 hrs by CLSI protocol based broth microdilution method; assay type: functional; conditions: time 18-20 hrs; summary of the method: as §1
[31] = tested on: Streptococcus pyogenes; test: Antibacterial activity against Streptococcus pyogenes MGAS 9882 assessed as inhibition of bacterial growth incubated for 18 to 20 hrs by CLSI protocol based broth microdilution method; assay type: functional; conditions: time 18-20 hrs; summary of the method: as §4

## C/C(=N\NC(=N)N)c1ccc(NC(=O)Nc2ccc(C#CCC(C)C)cc2)cc1
[1]
  Activity: Active
[2]
  MIC: 0.5 µg/mL (≈ 1.28 µM)
[3]
  Activity: Active
[4]
  Activity: Active
[5]
  MIC: 0.5 µg/mL (≈ 1.28 µM)
[6]
  Activity: Active
[7]
  MIC: 0.5 µg/mL (≈ 1.28 µM)
[8]
  MIC: 0.5 µg/mL (≈ 1.28 µM)
[9]
  Activity: Active
[10]
  Activity: Active
[11]
  Activity: Active
[12]
  MIC: 0.5 µg/mL (≈ 1.28 µM)
[13]
  MIC: 0.5 µg/mL (≈ 1.28 µM)
[14]
  MIC: 0.5 µg/mL (≈ 1.28 µM)
[15]
  MIC: 0.5 µg/mL (≈ 1.28 µM)
[16]
  MIC: 0.5 µg/mL (≈ 1.28 µM)
[17]
  MIC: 0.5 µg/mL (≈ 1.28 µM)
[18]
  MIC: 0.5 µg/mL (≈ 1.28 µM)
[19]
  MIC: 0.5 µg/mL (≈ 1.28 µM)
[20]
  MIC: 0.5 µg/mL (≈ 1.28 µM)
[21]
  Activity: Active
[22]
  MIC: 0.5 µg/mL (≈ 1.28 µM)
[23]
  MIC: 0.5 µg/mL (≈ 1.28 µM)
[24]
  Activity: Non-Toxic
[25]
  MIC: 0.5 µg/mL (≈ 1.28 µM)
[26]
  Activity: Active
[27]
  Activity: Active
[28]
  MIC: 0.5 µg/mL (≈ 1.28 µM)
[29]
  MIC: 0.5 µg/mL (≈ 1.28 µM)
[30]
  MIC: 0.5 µg/mL (≈ 1.28 µM)
[31]
  MIC: 0.5 µg/mL (≈ 1.28 µM)

## CCCCC#Cc1ccc(NC(=O)Nc2ccc(/C(C)=N/NC(=N)N)cc2)cc1
[1]
  Activity: Active
[2]
  MIC: 0.5 µg/mL (≈ 1.28 µM)
[3]
  Activity: Active
[4]
  Activity: Active
[5]
  MIC: 0.5 µg/mL (≈ 1.28 µM)
[6]
  Activity: Active
[7]
  MIC: 0.5 µg/mL (≈ 1.28 µM)
[8]
  MIC: 0.5 µg/mL (≈ 1.28 µM)
[9]
  Activity: Active
[10]
  Activity: Active
[11]
  Activity: Active
[12]
  MIC: 0.5 µg/mL (≈ 1.28 µM)
[13]
  MIC: 0.5 µg/mL (≈ 1.28 µM)
[14]
  MIC: 0.5 µg/mL (≈ 1.28 µM)
[15]
  MIC: 0.5 µg/mL (≈ 1.28 µM)
[16]
  MIC: 0.5 µg/mL (≈ 1.28 µM)
[17]
  MIC: 0.5 µg/mL (≈ 1.28 µM)
[18]
  MIC: 0.5 µg/mL (≈ 1.28 µM)
[19]
  MIC: 0.5 µg/mL (≈ 1.28 µM)
[20]
  MIC: 0.5 µg/mL (≈ 1.28 µM)
[21]
  Activity: Active
[22]
  MIC: 0.5 µg/mL (≈ 1.28 µM)
[23]
  MIC: 0.5 µg/mL (≈ 1.28 µM)
[24]
  Activity: Non-Toxic
[25]
  MIC: 0.5 µg/mL (≈ 1.28 µM)
[26]
  Activity: Active
[27]
  Activity: Active
[28]
  MIC: 0.5 µg/mL (≈ 1.28 µM)
[29]
  MIC: 0.5 µg/mL (≈ 1.28 µM)
[30]
  MIC: 0.5 µg/mL (≈ 1.28 µM)
[31]
  MIC: 0.5 µg/mL (≈ 1.28 µM)
